{
  "source": "ChEMBL document CHEMBL4346667",
  "about": "(Eur J Med Chem, 2019)",
  "format_in_all_cases": "functional",
  "key": {"[1]": {"tested_on": "MCF7", "experiment": "Induction of apoptosis in human MCF7 cells assessed as late apoptotic cells at 5 uM after 24 hrs by Annexin V-FITC/propidium iodide staining-based flow cytometric analysis (reference value: 5.6%)", "summary_of_the_method": "(§1)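 Log-phase cells seeded in 6-well plates and treated after adhesion; incubated in cycles of 6 h on/6 h off up to 48 h. Collected after PBS washes and trypsin, resuspended in Ca2+-enriched binding buffer. Stained with annexin V (1 µg/mL) plus PI (0.5 µg/mL) 15 min in the dark at room temperature. 10,000 events, FL1 vs FL2. At least three repeats.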"}, "[2]": {"tested_on": "MCF7", "experiment": "Induction of apoptosis in human MCF7 cells assessed as necrotic cells at 1 uM after 6 hrs by Annexin V-FITC/propidium iodide staining-based flow cytometric analysis (reference value: 0.5%)"}, "[3]": {"tested_on": "MCF7", "experiment": "Induction of apoptosis in human MCF7 cells assessed as viable cells at 1 uM after 24 hrs by Annexin V-FITC/propidium iodide staining-based flow cytometric analysis (reference value: 92.1%)", "settings": "MCF7, 24 h, read-out: Activity"}, "[4]": {"tested_on": "MCF7", "experiment": "Induction of apoptosis in human MCF7 cells assessed as early apoptotic cells at 25 uM after 6 hrs by Annexin V-FITC/propidium iodide staining-based flow cytometric analysis (reference value: 2%)", "summary_of_the_method": "as §1"}, "[5]": {"tested_on": "MCF7", "experiment": "Induction of apoptosis in human MCF7 cells assessed as necrotic cells at 5 uM after 6 hrs by Annexin V-FITC/propidium iodide staining-based flow cytometric analysis (reference value: 0.5%)"}, "[6]": {"tested_on": "MCF7", "experiment": "Induction of apoptosis in human MCF7 cells assessed as viable cells at 5 uM after 24 hrs by Annexin V-FITC/propidium iodide staining-based flow cytometric analysis (reference value: 92.1%)", "settings": "MCF7, 24 h, read-out: Activity"}, "[7]": {"tested_on": "MCF7", "experiment": "Induction of apoptosis in human MCF7 cells assessed as viable cells at 50 uM after 24 hrs by Annexin V-FITC/propidium iodide staining-based flow cytometric analysis (reference value: 92.1%)", "settings": "MCF7, 24 h, read-out: Activity"}, "[8]": {"tested_on": "MCF7", "experiment": "Induction of apoptosis in human MCF7 cells assessed as early apoptotic cells at 1 uM after 24 hrs by Annexin V-FITC/propidium iodide staining-based flow cytometric analysis (reference value: 2.1%)", "summary_of_the_method": "as §1"}, "[9]": {"tested_on": "MCF7", "experiment": "Induction of apoptosis in human MCF7 cells assessed as necrotic cells at 1 uM after 24 hrs by Annexin V-FITC/propidium iodide staining-based flow cytometric analysis (reference value: 0.1%)"}, "[10]": {"tested_on": "MCF7", "experiment": "Induction of apoptosis in human MCF7 cells assessed as necrotic cells at 5 uM after 24 hrs by Annexin V-FITC/propidium iodide staining-based flow cytometric analysis (reference value: 0.1%)"}, "[11]": {"tested_on": "MCF7", "experiment": "Induction of apoptosis in human MCF7 cells assessed as viable cells at 1 uM after 6 hrs by Annexin V-FITC/propidium iodide staining-based flow cytometric analysis (reference value: 92.8%)", "settings": "MCF7, 6 h, read-out: Activity"}, "[12]": {"tested_on": "MCF7", "experiment": "Induction of apoptosis in human MCF7 cells assessed as late apoptotic cells at 25 uM after 48 hrs by Annexin V-FITC/propidium iodide staining-based flow cytometric analysis (reference value: 2.8%)", "summary_of_the_method": "as §1"}, "[13]": {"tested_on": "MCF7", "experiment": "Induction of apoptosis in human MCF7 cells assessed as necrotic cells at 25 uM after 24 hrs by Annexin V-FITC/propidium iodide staining-based flow cytometric analysis (reference value: 0.1%)"}, "[14]": {"tested_on": "MCF7", "experiment": "Induction of apoptosis in human MCF7 cells assessed as early apoptotic cells at 5 uM after 6 hrs by Annexin V-FITC/propidium iodide staining-based flow cytometric analysis (reference value: 2%)", "summary_of_the_method": "as §1"}, "[15]": {"tested_on": "MCF7", "experiment": "Induction of apoptosis in human MCF7 cells assessed as necrotic cells at 50 uM after 6 hrs by Annexin V-FITC/propidium iodide staining-based flow cytometric analysis (reference value: 0.5%)"}, "[16]": {"tested_on": "MCF7", "experiment": "Induction of apoptosis in human MCF7 cells assessed as early apoptotic cells at 5 uM after 24 hrs by Annexin V-FITC/propidium iodide staining-based flow cytometric analysis (reference value: 2.1%)", "summary_of_the_method": "as §1"}, "[17]": {"tested_on": "MCF7", "experiment": "Induction of apoptosis in human MCF7 cells assessed as viable cells at 10 uM after 6 hrs by Annexin V-FITC/propidium iodide staining-based flow cytometric analysis (reference value: 92.8%)", "settings": "MCF7, 6 h, read-out: Activity"}, "[18]": {"tested_on": "MCF7", "experiment": "Induction of apoptosis in human MCF7 cells assessed as viable cells at 1 uM after 48 hrs by Annexin V-FITC/propidium iodide staining-based flow cytometric analysis (reference value: 87.9%)", "settings": "MCF7, 48 h, read-out: Activity"}, "[19]": {"tested_on": "MCF7", "experiment": "Induction of apoptosis in human MCF7 cells assessed as necrotic cells at 25 uM after 24 hrs by Annexin V-FITC/propidium iodide staining-based flow cytometric analysis (reference value: 0.2%)"}, "[20]": {"tested_on": "MCF7", "experiment": "Induction of apoptosis in human MCF7 cells assessed as viable cells at 10 uM after 48 hrs by Annexin V-FITC/propidium iodide staining-based flow cytometric analysis (reference value: 87.9%)", "settings": "MCF7, 48 h, read-out: Activity"}, "[21]": {"tested_on": "MCF7", "experiment": "Induction of apoptosis in human MCF7 cells assessed as necrotic cells at 5 uM after 24 hrs by Annexin V-FITC/propidium iodide staining-based flow cytometric analysis (reference value: 0.2%)"}, "[22]": {"tested_on": "MCF7", "experiment": "Induction of apoptosis in human MCF7 cells assessed as early apoptotic cells at 1 uM after 48 hrs by Annexin V-FITC/propidium iodide staining-based flow cytometric analysis (reference value: 9.1%)", "summary_of_the_method": "as §1"}, "[23]": {"tested_on": "MCF7", "experiment": "Induction of apoptosis in human MCF7 cells assessed as necrotic cells at 10 uM after 6 hrs by Annexin V-FITC/propidium iodide staining-based flow cytometric analysis (reference value: 0.5%)"}, "[24]": {"tested_on": "MCF7", "experiment": "Induction of apoptosis in human MCF7 cells assessed as late apoptotic cells at 10 uM after 48 hrs by Annexin V-FITC/propidium iodide staining-based flow cytometric analysis (reference value: 2.8%)", "summary_of_the_method": "as §1"}, "[25]": {"tested_on": "MCF7", "experiment": "Induction of apoptosis in human MCF7 cells assessed as early apoptotic cells at 50 uM after 48 hrs by Annexin V-FITC/propidium iodide staining-based flow cytometric analysis (reference value: 9.1%)", "summary_of_the_method": "as §1"}, "[26]": {"tested_on": "MCF7", "experiment": "Induction of apoptosis in human MCF7 cells assessed as late apoptotic cells at 50 uM after 6 hrs by Annexin V-FITC/propidium iodide staining-based flow cytometric analysis (reference value: 4.7%)", "summary_of_the_method": "as §1"}, "[27]": {"tested_on": "MCF7", "experiment": "Antitumor activity against human MCF7 cells xenografted in BALB/c nude mouse assessed as tumor weight at 40 mg/kg administered for a week", "summary_of_the_method": "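Male BALB/c nude mice, 4 weeks old, 15-20 g. Log-phase MCF-7 cells in DMEM, 0.1 mL of 1×10^6 cells/mL, injected subcutaneously into the hind leg. Calipers twice weekly; at about 90 mm3, groups of 5. Vehicle was isotonic saline plus 0.005% DMSO. Injected at 40 mg/kg for a week; tumour volume recorded daily.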"}, "[28]": {"tested_on": "MCF7", "experiment": "Induction of apoptosis in human MCF7 cells assessed as viable cells at 50 uM after 6 hrs by Annexin V-FITC/propidium iodide staining-based flow cytometric analysis (reference value: 92.8%)", "settings": "MCF7, 6 h, read-out: Activity"}, "[29]": {"tested_on": "MCF7", "experiment": "Induction of apoptosis in human MCF7 cells assessed as viable cells at 5 uM after 6 hrs by Annexin V-FITC/propidium iodide staining-based flow cytometric analysis (reference value: 92.8%)", "settings": "MCF7, 6 h, read-out: Activity"}, "[30]": {"tested_on": "MCF7", "experiment": "Induction of apoptosis in human MCF7 cells assessed as late apoptotic cells at 5 uM after 6 hrs by Annexin V-FITC/propidium iodide staining-based flow cytometric analysis (reference value: 4.7%)", "summary_of_the_method": "as §1"}},
  "data": [
    {"molecule": "COc1cc([C@@H]2c3cc4c(cc3[C@@H](O[C@@H]3O[C@@H]5CO[C@@H](C)O[C@H]5[C@H](O)[C@H]3O)[C@H]3COC(=O)[C@H]23)OCO4)cc(OC)c1O", "note": "[ETOPOSIDE]", "values": [
      {"measurement": "Activity", "setting": "[1]", "value": 8.4, "unit": "%"},
      {"measurement": "Activity", "setting": "[2]", "value": 0.5, "unit": "%"},
      {"measurement": "viability at 1 µM", "setting": "[3]", "value": 90.7, "unit": "%"},
      {"measurement": "Activity", "setting": "[4]", "value": 1.9, "unit": "%"},
      {"measurement": "Activity", "setting": "[5]", "value": 0.6, "unit": "%"},
      {"measurement": "viability at 5 µM", "setting": "[6]", "value": 84.2, "unit": "%"},
      {"measurement": "viability at 50 µM", "setting": "[7]", "value": 73.9, "unit": "%"},
      {"measurement": "Activity", "setting": "[8]", "value": 2.2, "unit": "%"},
      {"measurement": "Activity", "setting": "[9]", "value": 0.2, "unit": "%"},
      {"measurement": "Activity", "setting": "[10]", "value": 1.2, "unit": "%"},
      {"measurement": "viability at 1 µM", "setting": "[11]", "value": 90.8, "unit": "%"},
      {"measurement": "Activity", "setting": "[12]", "value": 19.7, "unit": "%"},
      {"measurement": "Activity", "setting": "[13]", "value": 1.6, "unit": "%"},
      {"measurement": "Activity", "setting": "[14]", "value": 2, "unit": "%"},
      {"measurement": "Activity", "setting": "[15]", "value": 0.8, "unit": "%"},
      {"measurement": "Activity", "setting": "[16]", "value": 6.7, "unit": "%"},
      {"measurement": "viability at 10 µM", "setting": "[17]", "value": 87.7, "unit": "%"},
      {"measurement": "viability at 1 µM", "setting": "[18]", "value": 79.1, "unit": "%"},
      {"measurement": "Activity", "setting": "[19]", "value": 0.8, "unit": "%"},
      {"measurement": "viability at 10 µM", "setting": "[20]", "value": 20.7, "unit": "%"},
      {"measurement": "Activity", "setting": "[21]", "value": 0.6, "unit": "%"},
      {"measurement": "Activity", "setting": "[22]", "value": 14.8, "unit": "%"},
      {"measurement": "Activity", "setting": "[23]", "value": 1, "unit": "%"},
      {"measurement": "Activity", "setting": "[24]", "value": 17.5, "unit": "%"},
      {"measurement": "Activity", "setting": "[25]", "value": 57, "unit": "%"},
      {"measurement": "Activity", "setting": "[26]", "value": 4.6, "unit": "%"},
      {"measurement": "Activity", "setting": "[27]", "value": 0.834, "unit": "g"},
      {"measurement": "viability at 50 µM", "setting": "[28]", "value": 91.6, "unit": "%"},
      {"measurement": "viability at 5 µM", "setting": "[29]", "value": 89.7, "unit": "%"},
      {"measurement": "Activity", "setting": "[30]", "value": 7.6, "unit": "%"}
    ]}
  ]
}
